Measurements from ChEMBL document CHEMBL1142890, “Structure-antibacterial activity of arylcarbonyl- and arylsulfonyl-piperazine 5-triazolylmethyl oxazolidinones” (2007).
≈ marks a conversion by molar mass, not a printed value.

Tests used:
[1] = test system: Enterococcus; test: Antimicrobial activity against vancomycin-resistant Enterococcus by agar dilution method; type: functional
How it was run: (§1)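 Agar dilution per CLSI on Mueller-Hinton agar, test agents at 0.12 to 8 µg/ml; test compounds dissolved in 20% water in DMSO, linezolid in 40% water in ethanol, vancomycin in water. Clinical isolates inoculated at final 10^7 CFU/ml, incubated 35 °C for 18 h. MIC = lowest concentration completely inhibiting growth; reported as range across isolates.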

[2] = test system: Staphylococcus aureus; test: Antimicrobial activity against Staphylococcus aureus ATCC 25923 by agar dilution method
[3] = test system: Haemophilus influenzae; test: Antimicrobial activity against Haemophilus influenzae; type: functional
[4] = test system: Staphylococcus aureus; test: Antimicrobial activity against methicillin-susceptible Staphylococcus aureus by agar dilution method; type: functional; how it was run: as §1
[5] = test system: Streptococcus pneumoniae; test: Antimicrobial activity against Streptococcus pneumoniae by agar dilution method; type: functional
How it was run: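 Agar dilution per CLSI on Mueller–Hinton agar holding drug dilutions from 0.12 to 8 µg/ml. Staphylococci and enterococci tested on plain MH agar, S. pneumoniae on MH agar with 5% sheep blood. Test compounds dissolved in 20% water in DMSO. Inoculum 10⁷ CFU/ml, incubated 35 °C for 18 h. MIC was the lowest concentration giving complete growth inhibition.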

[6] = test system: Enterococcus; test: Antimicrobial activity against vancomycin-sensitive Enterococcus by agar dilution method; type: functional; how it was run: as §1
[7] = test system: Staphylococcus aureus; test: Antimicrobial activity against Staphylococcus aureus ATCC 25922 in presence of 50% human plasma […]; type: functional; conditions: ATCC 25923, Plasma, in the assay text read “ATCC 25923” for “ATCC 25922”
How it was run: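 S. aureus ATCC 25923 tested in Mueller–Hinton broth supplemented with 50% human plasma. Test compounds dissolved in 20% water in DMSO. Inoculum 10⁷ CFU/ml, incubated 35 °C for 18 h. MIC was the lowest concentration completely inhibiting growth.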

[8] = test system: Staphylococcus aureus; test: Antimicrobial activity against methicillin-resistant Staphylococcus aureus by agar dilution method; type: functional; how it was run: as §1
[9] = test system: Staphylococcus; test: Antimicrobial activity against methicillin-resistant coagulase-negative Staphylococcus by agar dilution method; type: functional; how it was run: as §1
[10] = test system: Escherichia coli; test: Antimicrobial activity against Escherichia coli ATCC 25922; type: functional
[11] = test system: Moraxella catarrhalis; test: Antimicrobial activity against Moraxella catarrhalis; type: functional
[12] = test system: Staphylococcus; test: Antimicrobial activity against methicillin-susceptible coagulase-negative staphylococcus by agar dilution method; type: functional; how it was run: as §1

Structure (SMILES)	MIC [1]	MIC [2]	MIC [3]	MIC [4]	MIC [5]	MIC [6]	MIC [7]	MIC [8]	MIC [9]	MIC [10]	MIC [11]	MIC [12]
O=C(c1ccccc1Cl)N1CCN(c2ccc(N3C[C@H](Cn4ccnn4)OC3=O)cc2F)CC1	0.5 µg/mL (≈ 1.03 µM)	1 µg/mL (≈ 2.06 µM)	≥ 8 µg/mL	0.5 µg/mL (≈ 1.03 µM)	4 µg/mL (≈ 8.25 µM)	0.5 µg/mL (≈ 1.03 µM)	8 µg/mL	0.5 µg/mL (≈ 1.03 µM)	0.5 µg/mL (≈ 1.03 µM)	≥ 8 µg/mL	≥ 8 µg/mL	0.5 µg/mL (≈ 1.03 µM)
O=C(c1ccc([N+](=O)[O-])cc1)N1CCN(c2ccc(N3C[C@H](Cn4ccnn4)OC3=O)cc2F)CC1	2 µg/mL (≈ 4.04 µM)	2 µg/mL (≈ 4.04 µM)	≥ 8 µg/mL	2 µg/mL (≈ 4.04 µM)	1 µg/mL (≈ 2.02 µM)	2 µg/mL (≈ 4.04 µM)	4 µg/mL	1 µg/mL (≈ 2.02 µM)	1 µg/mL (≈ 2.02 µM)	≥ 8 µg/mL	≥ 8 µg/mL	1 µg/mL (≈ 2.02 µM)
O=C(C(=O)N1CCN(c2ccc(N3C[C@H](Cn4ccnn4)OC3=O)cc2F)CC1)c1cccs1	0.25 µg/mL (≈ 0.516 µM)	0.5 µg/mL (≈ 1.03 µM)	≥ 8 µg/mL	0.25 µg/mL (≈ 0.516 µM)	0.25 µg/mL (≈ 0.516 µM)	0.5 µg/mL (≈ 1.03 µM)	2 µg/mL	0.25 µg/mL (≈ 0.516 µM)	0.25 µg/mL (≈ 0.516 µM)	≥ 8 µg/mL	≥ 8 µg/mL	0.25 µg/mL (≈ 0.516 µM)
O=C(c1ccc(F)cc1)N1CCN(c2ccc(N3C[C@H](Cn4ccnn4)OC3=O)cc2F)CC1	0.5 µg/mL (≈ 1.07 µM)	1 µg/mL (≈ 2.13 µM)	≥ 8 µg/mL	0.5 µg/mL (≈ 1.07 µM)	0.5 µg/mL (≈ 1.07 µM)	1 µg/mL (≈ 2.13 µM)	4 µg/mL	0.5 µg/mL (≈ 1.07 µM)	0.5 µg/mL (≈ 1.07 µM)	≥ 8 µg/mL	≥ 8 µg/mL	0.5 µg/mL (≈ 1.07 µM)
O=C(c1cccnc1)N1CCN(c2ccc(N3C[C@H](Cn4ccnn4)OC3=O)cc2F)CC1	0.5 µg/mL (≈ 1.11 µM)	1 µg/mL (≈ 2.22 µM)	≥ 8 µg/mL	0.5 µg/mL (≈ 1.11 µM)	0.5 µg/mL (≈ 1.11 µM)	1 µg/mL (≈ 2.22 µM)	4 µg/mL	0.5 µg/mL (≈ 1.11 µM)	0.5 µg/mL (≈ 1.11 µM)	≥ 8 µg/mL	≥ 8 µg/mL	0.5 µg/mL (≈ 1.11 µM)
O=C(c1ccccc1)N1CCN(c2ccc(N3C[C@H](Cn4ccnn4)OC3=O)cc2F)CC1	0.25 µg/mL (≈ 0.555 µM)	1 µg/mL (≈ 2.22 µM)	≥ 8 µg/mL	0.25 µg/mL (≈ 0.555 µM)	1 µg/mL (≈ 2.22 µM)	0.25 µg/mL (≈ 0.555 µM)	1 µg/mL	0.25 µg/mL (≈ 0.555 µM)	0.25 µg/mL (≈ 0.555 µM)	≥ 8 µg/mL	≥ 8 µg/mL	0.25 µg/mL (≈ 0.555 µM)
O=C(c1cccc(F)c1)N1CCN(c2ccc(N3C[C@H](Cn4ccnn4)OC3=O)cc2F)CC1	0.5 µg/mL (≈ 1.07 µM)	1 µg/mL (≈ 2.13 µM)	≥ 8 µg/mL	0.25 µg/mL (≈ 0.534 µM)	0.5 µg/mL (≈ 1.07 µM)	0.5 µg/mL (≈ 1.07 µM)	4 µg/mL	0.25 µg/mL (≈ 0.534 µM)	0.5 µg/mL (≈ 1.07 µM)	≥ 8 µg/mL	≥ 8 µg/mL	0.5 µg/mL (≈ 1.07 µM)
CC(=O)NC[C@H]1CN(c2ccc(N3CCOCC3)c(F)c2)C(=O)O1 [LINEZOLID]	2 µg/mL (≈ 5.93 µM)	–	≥ 8 µg/mL	1 µg/mL (≈ 2.96 µM)	–	0.5 µg/mL (≈ 1.48 µM)	–	0.5 µg/mL (≈ 1.48 µM)	1 µg/mL (≈ 2.96 µM)	≥ 8 µg/mL	≥ 8 µg/mL	0.25 µg/mL (≈ 0.741 µM)
O=C(c1cccnc1Cl)N1CCN(c2ccc(N3C[C@H](Cn4ccnn4)OC3=O)cc2F)CC1	1 µg/mL (≈ 2.06 µM)	2 µg/mL (≈ 4.12 µM)	≥ 8 µg/mL	0.5 µg/mL (≈ 1.03 µM)	1 µg/mL (≈ 2.06 µM)	1 µg/mL (≈ 2.06 µM)	4 µg/mL	0.5 µg/mL (≈ 1.03 µM)	0.5 µg/mL (≈ 1.03 µM)	≥ 8 µg/mL	≥ 8 µg/mL	0.5 µg/mL (≈ 1.03 µM)
Cc1ccc(C(=O)N2CCN(c3ccc(N4C[C@H](Cn5ccnn5)OC4=O)cc3F)CC2)cc1	0.5 µg/mL (≈ 1.08 µM)	1 µg/mL (≈ 2.15 µM)	≥ 8 µg/mL	0.5 µg/mL (≈ 1.08 µM)	2 µg/mL (≈ 4.31 µM)	1 µg/mL (≈ 2.15 µM)	8 µg/mL	0.5 µg/mL (≈ 1.08 µM)	0.5 µg/mL (≈ 1.08 µM)	≥ 8 µg/mL	≥ 8 µg/mL	0.5 µg/mL (≈ 1.08 µM)
O=C(c1ccccc1F)N1CCN(c2ccc(N3C[C@H](Cn4ccnn4)OC3=O)cc2F)CC1	0.5 µg/mL (≈ 1.07 µM)	0.5 µg/mL (≈ 1.07 µM)	≥ 8 µg/mL	0.25 µg/mL (≈ 0.534 µM)	1 µg/mL (≈ 2.13 µM)	0.5 µg/mL (≈ 1.07 µM)	8 µg/mL	0.25 µg/mL (≈ 0.534 µM)	0.25 µg/mL (≈ 0.534 µM)	≥ 8 µg/mL	≥ 8 µg/mL	0.25 µg/mL (≈ 0.534 µM)
Cc1cccc(S(=O)(=O)N2CCN(c3ccc(N4C[C@H](Cn5ccnn5)OC4=O)cc3F)CC2)c1	–	> 8 µg/mL	≥ 8 µg/mL	4 µg/mL (≈ 7.99 µM)	2 µg/mL (≈ 4 µM)	> 8 µg/mL	> 8 µg/mL	2 µg/mL (≈ 4 µM)	2 µg/mL (≈ 4 µM)	≥ 8 µg/mL	≥ 8 µg/mL	2 µg/mL (≈ 4 µM)
